Only some compounds are listed: those with a hit (about 1.3% of all), similar ones and a draw of the others.
TPT1 inh: Candida albicans TPT1 enzyme inhibitors, primary screen, biochemical, fluorescence polarization; AID 1962, 2009; hit rate 0.81% among 300,000; tRNA 2'-phosphotransferase TPT1 (Candida albicans SC5314); inhibition, % at 5 µM; recombinant caTPT1, FP RNA substrate dephosphorylation;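 active = inhibition above the mean of all tested compounds plus 3 SD, set per screening campaign, cut at about 24% in these data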
CSN inh: inhibitors of CSN-mediated cullin deneddylation, primary screen, biochemical, fluorescence polarization, uHTS | hit rate 0.38% among 360,000 | COP9 signalosome complex subunit 5 (Homo sapiens), Q92905 | Purified CSN, SCF-Nedd8-OG deneddylation | inhibition, % at 12.5 µM | AID 651999, 2013;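 active = pattern-corrected inhibition above about 35%, with an unprinted fluorescence ratio check between 0.5 and 1.5, limit read from the data, passing the limit was not always enough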
Target sequence (Q92905 whole entry, looked up, one chain of several): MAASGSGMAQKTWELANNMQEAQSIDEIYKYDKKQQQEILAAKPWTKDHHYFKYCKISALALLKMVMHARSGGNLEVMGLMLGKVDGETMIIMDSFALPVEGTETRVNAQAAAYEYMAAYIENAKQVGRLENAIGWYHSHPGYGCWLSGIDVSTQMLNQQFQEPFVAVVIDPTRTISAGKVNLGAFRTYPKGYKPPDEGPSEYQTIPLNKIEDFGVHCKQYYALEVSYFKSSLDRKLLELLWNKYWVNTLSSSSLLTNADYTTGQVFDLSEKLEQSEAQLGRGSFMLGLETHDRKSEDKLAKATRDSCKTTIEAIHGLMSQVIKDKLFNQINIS
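Assay system: Purified human Csn5 enzyme expressed in HEK293T cells | Amount: Enzyme 0.24 nM | Measured by: Fluorescence polarization readout | Medium: Tris/NaCl/DTT buffer, pH 7.5 | Compound dosing: One concentration, 12.5 µM, 0.25% DMSO | Times: 90 min incubation of compound, enzyme and substrate at room temperature | Control set: no-enzyme wells high, enzyme-with-substrate wells low | Read-out: % inhibition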
XiGFP reactiv: activators of inactive X chromosome reactivation, primary screen, imaging, XiGFP fibroblasts, GFP high-content imaging, set 2; AID 743238, 2013; XiGFP mouse fibroblasts, % GFP-positive cells imaging, 3 d; cells co-treated with 5-aza-dC sensitizer; scaled so ellipticine positive control = 100%; activation, % at 7.58 µM; hit rate 0.055% among 360,000;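 active = mean normalized replicate activation at least 10% and every replicate at or above 10%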
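System: 68-5-11 XiGFP fibroblast line | Buffer or medium: DMEM containing 5-aza-dC | Compound: Single point | Times: Compounds 3 days, fix/stain 15 min at room temperature | Benchmarks: Positive control ellipticine, 6 µM final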
Rpn11 block: Rpn11 (PSMD14) deubiquitinase inhibitors, primary screen, biochemical, fluorescence polarization, uHTS | 26S proteasome non-ATPase regulatory subunit 14 (Homo sapiens), O00487 | human 26S proteasome, Ub4-pepOG fluorescence polarization; 20S core pre-blocked with epoxomicin | inhibition, % at 20 µM | hit rate 0.59% among 360,000 | AID 588493, 2011;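 active = inhibition at 20 µM, scaled to each plate's controls, above about 33%, limit read from the data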
Target sequence (O00487 whole entry, looked up): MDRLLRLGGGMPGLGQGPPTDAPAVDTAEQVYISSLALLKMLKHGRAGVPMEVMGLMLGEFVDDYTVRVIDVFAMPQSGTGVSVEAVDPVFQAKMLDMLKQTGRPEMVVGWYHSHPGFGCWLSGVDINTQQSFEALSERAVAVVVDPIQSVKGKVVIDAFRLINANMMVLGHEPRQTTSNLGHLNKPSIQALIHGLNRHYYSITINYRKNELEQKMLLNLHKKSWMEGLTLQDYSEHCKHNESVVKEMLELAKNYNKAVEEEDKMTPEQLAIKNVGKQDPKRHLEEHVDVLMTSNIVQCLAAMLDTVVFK
aDG glyco up: activators of alpha-DG glycosylation, primary screen, uHTS, Pro5-aDG cells, AlphaScreen. alpha-DG glycosylation AlphaScreen (IIH6); 0% Pro5, 100% B10-LARGE cell signal. activation, % at 10 µM. hit rate 0.22% among 360,000;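 active = activation of at least 8% versus controls, or a plate z-score of at least 8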;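 also: Pro5 are CHO cells carrying HIG-tagged alpha-DG that lacks glycosylation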
HNF4A DNA FP: change in binding of human HNF4A to DNA, primary screen, biochemical, fluorescence polarization, FITC-DNA; activity change, % at 10 µM; 1 h; hit rate 0.3% among 360,000; Hepatocyte nuclear factor 4-alpha (Homo sapiens), P41235; AID 1224865, 2016; in the data active = activity change above about 30%, passing the limit was not always enough
aDG glyco conf: alpha-DG glycosylation enhancers, retest, confirmation, single concentration, Pro5-aDG cells; shares compounds with aDG glyco up; IIH6 AlphaLISA; scaled to LARGE-overexpressing B10 cells as 100%; activation, % at 10 µM (by protocol); hit rate 17% among 600;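 active = activation of at least 7% in one or more replicates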;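 also: cells exposed to compound for two days before detection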
Numbers stand for hits; . = inactive; / = no result shown.

SMILES | TPT1 inh | CSN inh | XiGFP reactiv | Rpn11 block | aDG glyco up | HNF4A DNA FP | aDG glyco conf
O=c1cc(-c2ccccc2)oc2ccc(O)cc12 | . | . | . | . | 2.4 | . | .
COc1ccc(NC(=O)C2Cc3ccccc3O/C2=N\O)cc1 (stereo unspecified) | / | . | . | . | 5.9 | . | .
O=C(Nc1ccccc1)c1ccccc1OCc1ccc(F)cc1 | . | . | . | . | 3.8 | . | .
Cc1ccc(C(=O)N/C(N)=N/c2nc3ccccc3o2)cc1 | . | . | / | . | . | . | /
C[C@H](CO)N1C[C@H](C)[C@H](CN(C)Cc2ccc(C(=O)Nc3ccccc3N)cc2)Oc2c(NS(=O)(=O)c3cn(C)cn3)cccc2C1=O | / | / | . | / | / | / | /
COc1ccc(C(=O)Nc2nc(-c3cccs3)cs2)cc1 | . | . | / | . | . | . | /
CCOC(=O)C1=C(C)OC(N)=C(C#N)C1c1ccc(OC)c(C)c1OC (stereo unspecified) | . | . | / | . | 9.7 | . | .
CC(C)COC(=O)N(C)C[C@@H]1OCc2cnnn2CCCC(=O)N([C@@H](C)CO)C[C@@H]1C | / | . | . | . | . | . | /
CCc1ccc(NC(=S)NC2CC3CCCC(C2)N3Cc2cccs2)cc1 (stereo unspecified) | . | . | / | . | 4.0 | . | .
COc1ccc2c3c(n(C)c2c1)[C@H](CO)N(Cc1ccccc1F)CC31CN(C(=O)C2CC2)C1 | / | / | . | / | / | / | /
C[C@@H]1CCCCO[C@H](CN(C)CC2CCCCC2)[C@H](C)CN([C@H](C)CO)C(=O)c2cc(NS(=O)(=O)c3ccc(Cl)cc3)ccc2O1 | / | / | . | / | / | / | /
NC(=O)c1ccsc1NC(=O)c1ccc(S(=O)(=O)N2CCCc3ccccc32)cc1 | . | . | . | . | . | . | /
O=C(NCc1cccc(Cl)c1)c1cc(COc2ccc3ncccc3c2)on1 | . | . | . | . | 10 | . | .
COc1ccc(CNC(=O)c2cccc3c(-c4cccnc4)coc23)cc1OC | / | . | . | . | 8.1 | . | .
O=C1c2cccc3c([N+](=O)[O-])ccc(c23)C(=O)N1c1ccccn1 | . | . | / | . | . | . | /
CCOC(=O)c1cnc(SCC(=O)Nc2cc(OC)ccc2OC)nc1N | . | . | / | . | 6.7 | . | .
CCCn1c(=N)n(CC(=O)c2ccc(Cl)cc2)c2ccccc21 | . | . | . | . | 3.8 | . | 6.0
COC(=O)[C@]12CCCCC=C1N(Cc1ccccc1)C(=O)[C@H](CC(=O)NCCCN1CCCC1=O)C2 | / | . | . | / | . | . | /
Cc1ccc(Sc2ccc(/C=C3/C(=O)NN(c4ccccc4)C3=O)o2)cc1 | . | . | . | . | . | . | /
COc1ccc(C)cc1NC(=O)c1nn(-c2ccccc2)cc1OC | . | . | . | . | 2.5 | . | .
CN1CCc2c(sc(NC(=O)c3ccc(C(=O)c4ccccc4)cc3)c2C(N)=O)C1 | . | . | . | / | 12 | . | .
Cc1cc(C)c(S(=O)(=O)O)c(C)n1 | . | . | / | . | 6.9 | . | .
Cc1cc(OCc2nc(-c3cccs3)no2)cc(C)c1Cl | . | . | . | . | 7.7 | . | .
C[C@H]1CN([C@@H](C)CO)C(=O)c2cccc(NC(=O)CCCCCC(=O)Nc3ccccc3N)c2O[C@@H]1CN(C)C(=O)Nc1ccc(C(F)(F)F)cc1 | / | / | . | / | / | / | /
N=c1n(CCN2CCOCC2)c2ccccc2n1CC(=O)c1ccc(Cl)c(Cl)c1 | . | . | / | . | 7.7 | . | 6.6
SMILES | TPT1 inh | CSN inh | XiGFP reactiv | Rpn11 block | aDG glyco up | HNF4A DNA FP | aDG glyco conf
CCNC(=O)c1cc2c(=O)n3cccc(C)c3nc2n(Cc2ccc(C)cc2)c1=N | . | . | / | . | . | . | /
Cc1ccc(O)c(/C=N/NC(=O)c2[nH]ncc2Br)c1 | . | . | . | . | . | . | /
CO[C@@H]1CN(C)C(=O)c2ccc(NC(C)=O)cc2OC[C@H](C)N(CC2CCCCC2)C[C@H]1C | / | / | . | / | / | / | /
Cc1noc(C)c1S(=O)(=O)N(C)C[C@H]1Oc2ccc(NC(=O)NC(C)C)cc2CC(=O)N([C@@H](C)CO)C[C@@H]1C | / | / | . | / | / | / | /
CCC(=O)N1[C@H](CO)[C@@H](c2ccccc2)C12CN(C(=O)c1cnccn1)C2 | / | / | . | / | / | / | /
CCCNC(=O)N1CCC2(CC1)CN(C(=O)CN1CCOCC1)[C@@H](CO)c1[nH]c3cc(OC)ccc3c12 | / | / | . | / | / | / | /
Cc1nnc(N2CCC(C(=O)N3CCCCCC3)CC2)c2nn(-c3ccc(Cl)cc3)c(C)c12 | . | . | . | . | . | . | /
COc1ccc(NC(=O)C2Cc3cccc(OC)c3O/C2=N\O)cc1 (stereo unspecified) | . | . | . | . | . | . | /
CN1CC[n+]2cnc3ccccc3c21 | . | . | / | . | 6.2 | . | .
O=C1N/C(=N\S(=O)(=O)Cc2ccccc2)S/C1=C/c1cccc([N+](=O)[O-])c1 | . | . | . | . | . | . | /
Cc1ccc(CNC(=O)c2ccc(N3CCCC3=O)cc2)cc1 | . | . | / | . | . | . | /
COc1ccccc1/C=N/NC(=O)C(NC(=O)c1ccccc1)=C(C)C | . | . | / | . | 32 | . | .
Cc1ccc(OCCCCNC2CCCCC2)c(C)c1 | . | . | . | . | 6.9 | . | .
COCCCn1cn[nH]c1=S | . | . | . | . | 6.3 | . | .
Cc1ccc(NC(=O)c2cccc(S(=O)(=O)N3CCc4ccccc4C3)c2)nc1 | . | . | . | . | . | . | /
O=C(C[C@@H]1CC[C@H]2NC[C@@H](O)COC[C@@H]2O1)NCc1ccc2c(c1)OCO2 | / | / | . | / | / | / | /
CCOC(=O)N(C)C[C@@H]1OCc2cnnn2CCCC(=O)N([C@@H](C)CO)C[C@H]1C | / | / | . | / | / | / | /
Cc1ccc(F)cc1CNC(=O)c1cc(COc2ccc3ncccc3c2)on1 | . | . | . | . | 8.7 | . | .
CCc1ccc(OCCCCN(C)Cc2ccccc2)cc1 | . | . | . | . | 1.8 | . | .
O=C(CSc1ccc(Cl)cc1)N/N=C/c1ccc([N+](=O)[O-])o1 | . | . | . | . | 3.2 | . | .
CC1CN(S(=O)(=O)c2ccc(C(=O)Nc3nncs3)cc2)CC(C)O1 (stereo unspecified) | / | . | . | . | . | . | /

Compound activity as filed in PubChem BioAssay.
